Measured values: ChEMBL document CHEMBL1926540, “Conformationally restricted analogs of the direct thrombin inhibitor FM 19” (Bioorg Med Chem, 2011)
pIC50: −log10 of the molar value.

biological target: Prothrombin (Homo sapiens, UniProt P00734); experiment: Inhibition of human alpha-thrombin using sarcosine-Pro-Arg-p-nitroanilide as substrate preincubated for 5 mins before substrate addition measured after 10 mins by spectrophotometry
Summary of the method: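 Human α-thrombin (>95% pure, 5070 U/mg) kept on ice in assay buffer (10 mM Tris, 150 mM NaCl, pH 7.6). Enzyme preincubated with peptide 5 min at 37 °C, then chromogenic substrate added. Final concentrations: 2 nM enzyme, 200 substrate. Nine peptide concentrations, each in triplicate.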

Going from Cc1ccc(C[C@H](NC(=O)[C@@H](C)NC(=O)[C@@H]2CCCN2C(=O)[C@@H]2C[C@@H]3CCCC[C@@H]3N2C(=O)[C@H](N)CCCN=C(N)N)C(N)=O)cc1 to Cc1ccc(C[C@H](NC(=O)[C@@H](C)NC(=O)[C@@H]2CCCN2C(=O)[C@@H]2C[C@@H]3CCCC[C@@H]3N2C(=O)c2ccc(NC(=N)N)cc2)C(N)=O)cc1, the pIC50 rises from 5.36 to 6.24 (0.88 log units). The second is the more potent here.

Going from Cc1ccc(C[C@H](NC(=O)[C@@H](C)NC(=O)[C@@H]2CCCN2C(=O)[C@@H]2C[C@@H]3CCCC[C@@H]3N2C(=O)[C@H]2CC[C@@H](N=C(N)N)CC2)C(N)=O)cc1 to Cc1ccc(C[C@H](NC(=O)[C@@H](C)NC(=O)[C@@H]2CCCN2C(=O)[C@@H]2C[C@@H]3CCCC[C@@H]3N2C(=O)[C@H]2CC[C@H](N=C(N)N)CC2)C(N)=O)cc1, the pIC50 rises from 4.71 to 5.60 (0.89 log units).

First: Cc1ccc(C[C@H](NC(=O)[C@@H](C)NC(=O)[C@@H]2CCCN2C(=O)[C@@H]2C[C@@H]3CCCC[C@@H]3N2C(=O)c2cccc(C(=N)N)c2)C(N)=O)cc1
Second: Cc1ccc(C[C@H](NC(=O)[C@@H](C)NC(=O)[C@@H]2CCCN2C(=O)[C@@H]2C[C@@H]3CCCC[C@@H]3N2C(=O)Cc2cccc(C(=N)N)c2)C(N)=O)cc1
The pIC50 of the first is 1.41 log units higher: 5.99 for the first, 4.58 for the second.

Cc1ccc(C[C@H](NC(=O)[C@@H](C)NC(=O)[C@@H]2CCCN2C(=O)[C@@H]2C[C@@H]3CCCC[C@@H]3N2C(=O)c2ccc(C(=N)N)cc2)C(N)=O)cc1 and Cc1ccc(C[C@H](NC(=O)[C@@H](C)NC(=O)[C@@H]2CCCN2C(=O)[C@@H]2C[C@@H]3CCCC[C@@H]3N2C(=O)Cc2ccc(C(=N)N)cc2)C(N)=O)cc1 are within 0.2 log units of each other in pIC50: 6.29 for the first, 6.35 for the second.

Going from Cc1ccc(C[C@H](NC(=O)[C@@H](C)NC(=O)[C@@H]2CCCN2C(=O)[C@@H]2C[C@@H]3CCCC[C@@H]3N2C(=O)[C@H](C)CCCN=C(N)N)C(N)=O)cc1 to Cc1ccc(C[C@H](NC(=O)[C@@H](C)NC(=O)[C@@H]2CCCN2C(=O)[C@@H]2C[C@@H]3CCCC[C@@H]3N2C(=O)[C@@H](C)CCCN=C(N)N)C(N)=O)cc1, the pIC50 rises from 4.01 to 5.01 (1.00 log units).

Compared with Cc1ccc(C[C@H](NC(=O)[C@@H](C)NC(=O)[C@@H]2CCCN2C(=O)[C@@H]2C[C@@H]3CCCC[C@@H]3N2C(=O)[C@@H](N)CCCN=C(N)N)C(N)=O)cc1, H-RPPGF-OH is 0.92 log units lower in pIC50: 4.14 for the first, 3.22 for the second. The first is the more potent here.
